Assay results as given in ChEMBL document CHEMBL2424602, “Mannich bases of 7-piperazinylquinolones and kojic acid derivatives: synthesis, in vitro antibacterial activity and in silico study” (2013).
Values after ≈ are worked out from the molar mass of the structure shown.

Key:
Assay type in all cases: functional
[1] = tested on: Pseudomonas aeruginosa; assay: Potency index, ratio of norfloxacin MIC to compound MIC for Pseudomonas aeruginosa ATCC 9027
[2] = tested on: Klebsiella pneumoniae; assay: Antibacterial activity against Klebsiella pneumoniae ATCC 10031 assessed as growth inhibition after 18 hrs by agar dilution method; conditions: ATCC 10031, 18 h
Method in brief: (§1)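 MIC read by conventional agar dilution. Compounds were dissolved at 10.0 mg in 1 mL DMSO and diluted with 9 mL distilled water to make the stock. Two-fold serial dilutions were made in molten sterile Mueller-Hinton agar, with final levels starting at 100, 50, 25, 12.5, 6.25, 3.13, 1.56 and lower.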

[3] = tested on: Escherichia coli; assay: Antibacterial activity against Escherichia coli ATCC 8739 assessed as growth inhibition after 18 hrs by agar dilution method; conditions: ATCC 8739, 18 h; method in brief: as §1
[4] = tested on: Staphylococcus aureus; assay: Antibacterial activity against Staphylococcus aureus ATCC 6538 assessed as growth inhibition after 18 hrs by agar dilution method; conditions: ATCC 6538, 18 h; method in brief: as §1
[5] = tested on: Bacillus spizizenii; assay: Antibacterial activity against Bacillus subtilis ATCC 6633 assessed as growth inhibition after 18 hrs by agar dilution method; conditions: ATCC 6633, 18 h; method in brief: as §1
[6] = tested on: Pseudomonas aeruginosa; assay: Antibacterial activity against Pseudomonas aeruginosa ATCC 9027 assessed as growth inhibition after 18 hrs by agar dilution method; conditions: ATCC 9027, 18 h; method in brief: as §1
[7] = tested on: Staphylococcus epidermidis; assay: Antibacterial activity against Staphylococcus epidermidis ATCC 12228 assessed as growth inhibition after 18 hrs by agar dilution method; conditions: ATCC 12228, 18 h; method in brief: as §1
[8] = tested on: Staphylococcus aureus; assay: Potency index, ratio of norfloxacin MIC to compound MIC for Staphylococcus aureus ATCC 6538

Structure (SMILES) | MIC [2] [µg/mL] | MIC [3] [µg/mL] | MIC [4] [µg/mL] | MIC [5] [µg/mL] | MIC [6] [µg/mL] | MIC [7] [µg/mL] | Ratio [1] | Ratio [8]
CCn1cc(C(=O)O)c(=O)c2cc(F)c(N3CCN(Cc4oc(CO)cc(=O)c4O)CC3)nc21 | 12.5 (≈ 26.3 µM) | 1.56 (≈ 3.29 µM) | 6.25 (≈ 13.2 µM) | 12.5 (≈ 26.3 µM) | 12.5 (≈ 26.3 µM) | 12.5 (≈ 26.3 µM) | – | –
CCn1cc(C(=O)O)c(=O)c2cc(F)c(N3CCNCC3)cc21 [NORFLOXACIN] | 0.39 (≈ 1.22 µM) | 0.195 (≈ 0.611 µM) | 0.39 (≈ 1.22 µM) | 0.195 (≈ 0.611 µM) | 1.56 (≈ 4.89 µM) | 0.39 (≈ 1.22 µM) | – | –
CCn1cc(C(=O)O)c(=O)c2cc(F)c(N3CCN(Cc4oc(CO)cc(=O)c4O)CC3)cc21 | 1.56 (≈ 3.29 µM) | 0.78 (≈ 1.65 µM) | 3.12 (≈ 6.6 µM) | 0.78 (≈ 1.65 µM) | 3.12 (≈ 6.6 µM) | 6.25 (≈ 13.2 µM) | – | –
COc1c(N2CCN(Cc3oc(CCl)cc(=O)c3O)C(C)C2)c(F)cc2c(=O)c(C(=O)O)cn(C3CC3)c12 (stereo unspecified) | 1.56 (≈ 2.85 µM) | 1.56 (≈ 2.85 µM) | 0.39 (≈ 0.712 µM) | 1.56 (≈ 2.85 µM) | 0.78 (≈ 1.42 µM) | 1.56 (≈ 2.85 µM) | – | –
COc1c(N2CCN(Cc3oc(CO)cc(=O)c3O)C(C)C2)c(F)cc2c(=O)c(C(=O)O)cn(C3CC3)c12 (stereo unspecified) | 1.56 (≈ 2.95 µM) | 0.39 (≈ 0.737 µM) | 0.78 (≈ 1.47 µM) | 3.12 (≈ 5.9 µM) | 0.78 (≈ 1.47 µM) | 3.12 (≈ 5.9 µM) | – | –

Continued by falling MIC [2], values first:

MIC [2] [µg/mL] | MIC [3] [µg/mL] | MIC [4] [µg/mL] | MIC [5] [µg/mL] | MIC [6] [µg/mL] | MIC [7] [µg/mL] | Structure (SMILES) | Ratio [1] | Ratio [8]
1.56 (≈ 3.09 µM) | 0.39 (≈ 0.772 µM) | 3.12 (≈ 6.18 µM) | 3.12 (≈ 6.18 µM) | 3.12 (≈ 6.18 µM) | 6.25 (≈ 12.4 µM) | CCn1cc(C(=O)O)c(=O)c2cc(F)c(N3CCN(Cc4oc(CO)cc(=O)c4O)C(C)C3)c(F)c21 (racemic) | – | –
1.56 (≈ 3.21 µM) | 0.78 (≈ 1.61 µM) | 1.56 (≈ 3.21 µM) | 3.12 (≈ 6.44 µM) | 1.56 (≈ 3.21 µM) | 3.12 (≈ 6.44 µM) | O=C(O)c1cn(C2CC2)c2cc(N3CCN(Cc4oc(CO)cc(=O)c4O)CC3)c(F)cc2c1=O | – | –
0.78 (≈ 1.59 µM) | 0.39 (≈ 0.793 µM) | 1.56 (≈ 3.17 µM) | 1.56 (≈ 3.17 µM) | 1.56 (≈ 3.17 µM) | 1.56 (≈ 3.17 µM) | CCn1cc(C(=O)O)c(=O)c2cc(F)c(N3CCN(Cc4oc(CCl)cc(=O)c4O)CC3)cc21 | – | –
0.195 (≈ 0.387 µM) | 0.78 (≈ 1.55 µM) | 0.097 (≈ 0.192 µM) | 0.39 (≈ 0.774 µM) | 0.195 (≈ 0.387 µM) | 0.39 (≈ 0.774 µM) | O=C(O)c1cn(C2CC2)c2cc(N3CCN(Cc4oc(CCl)cc(=O)c4O)CC3)c(F)cc2c1=O | 8 | 4
